Measurements published in ChEMBL document CHEMBL4145684 (J Med Chem, 2018).
pIC50: −log10 of the molar value. Blank lines part the entries; values can stand above or below the compound they belong to. Activity calls are given as the source filed them. The calls are words filed in the database; no cut-off is given here.

Experiments:
Estrogen receptor [1] = biological target: T1, Estrogen receptor (Homo sapiens, UniProt P03372); assay: Induction of ERalpha degradation in human MCF7 cells in phenol red free RPMI medium containing 5% charcoal dextran-treated FBS incubated for 4 hrs by SP1 and anti-ER rabbit monocolnal antibody based in-cell Western assay
T1 sequence (P03372 whole entry): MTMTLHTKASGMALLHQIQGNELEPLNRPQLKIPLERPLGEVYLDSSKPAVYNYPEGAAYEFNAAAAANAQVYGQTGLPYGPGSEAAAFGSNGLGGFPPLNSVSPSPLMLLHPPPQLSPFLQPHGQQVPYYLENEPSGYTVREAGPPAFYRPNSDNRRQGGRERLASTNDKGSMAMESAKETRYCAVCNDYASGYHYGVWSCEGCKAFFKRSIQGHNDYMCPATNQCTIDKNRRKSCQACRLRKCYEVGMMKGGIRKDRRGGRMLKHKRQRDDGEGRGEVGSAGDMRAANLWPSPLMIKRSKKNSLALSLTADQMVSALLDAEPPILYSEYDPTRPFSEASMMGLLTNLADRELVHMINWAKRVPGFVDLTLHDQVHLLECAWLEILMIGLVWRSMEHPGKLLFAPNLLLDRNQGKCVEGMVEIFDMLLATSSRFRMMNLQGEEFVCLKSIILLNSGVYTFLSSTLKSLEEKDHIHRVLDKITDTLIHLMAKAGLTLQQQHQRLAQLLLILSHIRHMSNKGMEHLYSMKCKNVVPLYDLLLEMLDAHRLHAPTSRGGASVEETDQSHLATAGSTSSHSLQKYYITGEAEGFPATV

MCF7 [2] = assay: Antiproliferative activity against human MCF7 cells assessed as reduction in cell proliferation in RPMI containing 10% FBS incubated for 5 days by Cell-titer-Glo assay; format: functional, cell-based; details: MCF7, 120 h
Procedure, shortened: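 MCF-7 cells, 640/well in RPMI with 10% FBS and 20 mM HEPES, adhered overnight; 10-point 1:5 dilution series (10–0.000005 µM final) for 5 days. CellTiter-Glo luminescence, cell-free medium background subtracted, percent viability vs untreated cells; n ≥ 3.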

Rattus norvegicus [3] = assay: Reduction in uterine wet weight in ethynyl estradiol-stimulated CD-IGS rat at 10 mg/kg, po dosed daily for 3 days by gavage followed 15 mins later by 0.1 mg/kg, po ethynyl estradiol and measured 24 hrs after last dose by immature rat uterine wet weight assay; format: functional
Procedure, shortened: (§1)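 Female immature CD-IGS rats, 21 days old on arrival; oral gavage of vehicle or compound daily for 3 days, ethynyl estradiol 0.1 mg/kg orally 15 min after each dose. Day 4, 24 h post-dose, plasma taken, then uterus removed and weighed. Reduction = 100 x (VehicleEE – Cpd)/(VehicleEE – Vehicle).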

Rattus norvegicus [4] = assay: In-vivo agonist activity at ERalpha in CD-IGS rat assessed as increase in uterine wet weight at 10 mg/kg, po dosed daily for 3 days by gavage and measured 24 hrs after last dose by immature rat uterine wet weight assay; format: functional, organism-based
Procedure, shortened: (§2)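 Immature CD-IGS rats given compound orally for 3 days without ethynyl estradiol (agonist mode); on day 4, 24 h after dosing, uterus removed and weighed; wet weight normalized to total body weight.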

Estrogen receptor [5] = biological target: T1, Estrogen receptor; assay: Binding affinity to ERalpha (unknown origin)
[6] = AUC in mouse at 10 mg/kg, po; format: ADME, organism-based; details: in vivo
Procedure, shortened: (§3)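 Mouse or rat PK: single intravenous dose 3 mg/kg or oral dose 10 mg/kg, vehicle PEG400/PVP/Tween 80/0.5% CMC in water (9:0.5:0.5:90).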

Rattus norvegicus [7] = assay: Reduction in uterine wet weight in ethynyl estradiol-stimulated CD-IGS rat at 1 mg/kg, po dosed daily for 3 days by gavage followed 15 mins later by 0.1 mg/kg, po ethynyl estradiol and measured 24 hrs after last dose by immature rat uterine wet weight assay; format: functional; procedure, shortened: as §1
[8] = Clearance in mouse at 3 mg/kg, iv; format: ADME, organism-based; details: in vivo; procedure, shortened: as §3
[9] = Volume of distribution at steady state in mouse at 3 mg/kg, iv; format: ADME, organism-based; details: in vivo, read-out: Vdss; procedure, shortened: as §3
[10] = Half life in mouse at 3 mg/kg, iv; format: ADME, organism-based; details: in vivo; procedure, shortened: as §3
[11] = Cmax in mouse at 10 mg/kg, po; format: ADME, organism-based; design: dose 10 mg/kg, route oral; details: in vivo; procedure, shortened: as §3
[12] = AUC (0 to infinity) in mouse at 10 mg/kg, po; format: ADME, organism-based; design: dose 10 mg/kg, route oral, time infinity; details: in vivo
[13] = Oral bioavailability in mouse at 10 mg/kg; format: ADME, organism-based; details: in vivo; procedure, shortened: as §3
[14] = Clearance in rat at 3 mg/kg, iv; format: ADME, organism-based; details: in vivo; procedure, shortened: as §3
[15] = Volume of distribution at steady state in rat at 3 mg/kg, iv; format: ADME, organism-based; details: in vivo, read-out: Vdss; procedure, shortened: as §3
[16] = Half life in rat at 3 mg/kg, iv; format: ADME, organism-based; details: in vivo; procedure, shortened: as §3
[17] = Cmax in rat at 10 mg/kg, po; format: ADME, organism-based; design: dose 10 mg/kg, route oral; details: in vivo; procedure, shortened: as §3
[18] = AUC (0 to infinity) in rat at 10 mg/kg, po; format: ADME, organism-based; design: dose 10 mg/kg, route oral, time infinity; details: in vivo
[19] = Oral bioavailability in rat at 10 mg/kg; format: ADME, organism-based; details: in vivo; procedure, shortened: as §3
MCF7 [20] = assay: Antitumor activity against human MCF7 cells xenografted in nu/nu mouse model of tamoxifen-sensitive breast cancer xenograft implanted with 17beta-estradiol time release pellets assessed as reduction tumor volume at 6 mg/kg, po qd for 4 weeks; format: functional, organism-based
MCF7 [21] = assay: Antitumor activity against human MCF7 cells xenografted in nu/nu mouse model of tamoxifen-resistant breast cancer xenograft implanted with 17beta-estradiol time release pellets assessed as reduction tumor volume at 60 mg/kg, po qd for 4 weeks; format: functional, organism-based
Procedure, shortened: (§4)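 Female nu/nu mice with 0.72 mg 60-day 17β-estradiol pellets bearing MCF-7 tumors, pretreated with oral tamoxifen citrate; at ~150-250 mm3 (mean 200 mm3) randomized, tamoxifen stopped, then dosed daily for 4 weeks; tumor volume (length x width2/2) and body weight twice weekly.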

[22] = AUC in human MCF7 cells xenografted nu/nu mouse implanted with 17beta-estradiol time release pellets dosed orally once daily for 4 weeks; format: ADME, organism-based; details: in vivo, po
Rattus norvegicus [23] = assay: Reduction in uterine wet weight in ethynyl estradiol-stimulated CD-IGS rat at 60 mg/kg, po dosed daily for 3 days by gavage followed 15 mins later by 0.1 mg/kg, po ethynyl estradiol and measured 24 hrs after last dose by immature rat uterine wet weight assay; format: functional; procedure, shortened: as §1
Rattus norvegicus [24] = assay: In-vivo agonist activity at ERalpha in CD-IGS rat assessed as increase in uterine wet weight at 60 mg/kg, po dosed daily for 3 days by gavage and measured 24 hrs after last dose by immature rat uterine wet weight assay; format: functional, organism-based; procedure, shortened: as §2
MCF7 [25] = assay: Antitumor activity against human MCF7 cells xenografted in nu/nu mouse model of tamoxifen-sensitive breast cancer xenograft implanted with 17beta-estradiol time release pellets assessed as reduction tumor volume at 60 mg/kg, po qd for 4 weeks; format: functional, organism-based
MCF7 [26] = assay: Antitumor activity against human MCF7 cells xenografted in nu/nu mouse model of tamoxifen-resistant breast cancer xenograft implanted with 17beta-estradiol time release pellets assessed as reduction tumor volume at 120 mg/kg, po qd for 4 weeks; format: functional, organism-based; procedure, shortened: as §4
[27] = Clearance in Sprague-Dawley rat at 1 mg/kg, iv; format: ADME, organism-based; details: in vivo
[28] = Oral bioavailability in Sprague-Dawley rat at 2 mg/kg; format: ADME, organism-based; details: in vivo

pIC50 (Estrogen receptor [1]): 9.70
pIC50 (MCF7 [2]): 10.00
SMILES: CC1=C(c2cccc(O)c2)C(c2ccc(OC[C@H](C)N3CCCCC3)cc2)Oc2ccc(O)cc21 (some centres not stated)

pIC50 (Estrogen receptor [1]): 9.70
pIC50 (MCF7 [2]): 9.52
SMILES: CC1=C(c2cccc(O)c2)C(c2ccc(OCCN3CC[C@H](C)C3)cc2)Oc2ccc(O)cc21 (some centres not stated)

pIC50 (Estrogen receptor [1]): 9.70
pIC50 (MCF7 [2]): 9.70
SMILES: CC1=C(c2cccc(O)c2)C(c2ccc(OCCN3CCCCC3)cc2)Oc2ccc(O)cc21 (configuration not stated)

pIC50 (Estrogen receptor [1]): 9.40
pIC50 (MCF7 [2]): 9.70
SMILES: CC1=C(c2cccc(O)c2)C(c2ccc(OC[C@H](C)N3CCCC3)cc2)Oc2ccc(O)cc21 (some centres not stated)

pIC50 (Estrogen receptor [1]): 9.70
pIC50 (MCF7 [2]): 9.70
SMILES: CC1=C(c2cccc(O)c2)C(c2ccc(OC[C@H](C)N3CCCCCC3)cc2)Oc2ccc(O)cc21 (some centres not stated)

pIC50 (Estrogen receptor [1]): 9.70
pIC50 (MCF7 [2]): 9.70
SMILES: CC1=C(c2cccc(O)c2)C(c2ccc(OCCN3CCCCCC3)cc2)Oc2ccc(O)cc21 (configuration not stated)

More lines, now with the values behind:

SMILES: CC1=C(c2cccc(O)c2)C(c2ccc(OC[C@@H](C)N3CCCC3)cc2)Oc2ccc(O)cc21 (some centres not stated)
pIC50 (Estrogen receptor [1]): 9.52
pIC50 (MCF7 [2]): 9.70
inhibition (INH) (Rattus norvegicus [3]): 84%
Activity (Rattus norvegicus [4]): Active

SMILES: CC1=C(c2cccc(O)c2)[C@@H](c2ccc(OC[C@H](C)N3CC[C@@H](C)C3)cc2)Oc2ccc(O)cc21
pIC50 (Estrogen receptor [1]): 8.01
pIC50 (MCF7 [2]): 7.23
pIC50 (Estrogen receptor [5]): 6.87

SMILES: CC1=C(c2cccc(S(C)(=O)=O)c2)C(c2ccc(OC[C@H](C)N3CC[C@@H](C)C3)cc2)Oc2ccc(O)cc21 (some centres not stated)
pIC50 (Estrogen receptor [1]): 8.85
pIC50 (MCF7 [2]): 8.37

SMILES: CC1=C(c2cccc(O)c2)[C@H](c2ccc(OC[C@H](C)N3CC[C@@H](C)C3)cc2)Oc2ccc(O)cc21
pIC50 (Estrogen receptor [1]): 10.00
pIC50 (MCF7 [2]): 10.00
pIC50 (Estrogen receptor [5]): 8.55

SMILES: CC1=C(c2ccc(F)cc2)C(c2ccc(OC[C@H](C)N3CC[C@@H](C)C3)cc2)Oc2ccc(O)cc21 (some centres not stated)
AUC [6]: 2000 ng·h/mL
pIC50 (Estrogen receptor [1]; mcf7): 9.40
inhibition (INH) (Rattus norvegicus [7]): 111%
clearance [8]: 30 mL/min/kg
Vd [9]: 11 L/kg
half-life [10]: 5.2 h
Cmax [11]: 170 ng/mL
AUC(0-inf) [12]: 2000 ng·h/mL
bioavailability [13]: 35%
clearance [14]: 21 mL/min/kg
Vd [15]: 12 L/kg
half-life [16]: 7.4 h
Cmax [17]: 280 ng/mL
AUC(0-inf) [18]: 4500 ng·h/mL
bioavailability [19]: 54%
Activity (MCF7 [20]): Active
Activity (MCF7 [21]): inactive
AUC at 672 h [22]: 36000 ng·h/mL

SMILES: CC/C(=C(\c1ccccc1)c1ccc(OCCN(C)C)cc1)c1ccccc1 [TAMOXIFEN]
inhibition (INH) (Rattus norvegicus [23]): 78%
Activity (Rattus norvegicus [24]): Active
Activity (MCF7 [25]): Active
Activity (MCF7 [26]): inactive

SMILES: Oc1ccc([C@H]2Sc3cc(O)ccc3O[C@H]2c2ccc(OCCN3CCCCC3)cc2)cc1
clearance [27]: 5 mL/min/kg
bioavailability [28]: 31%

SMILES: CC1=C(c2ccc(C#N)cc2)C(c2ccc(OC[C@H](C)N3CC[C@@H](C)C3)cc2)Oc2ccc(O)cc21 (some centres not stated)
AUC [6]: 2000 ng·h/mL
pIC50 (Estrogen receptor [1]; mcf7): 8.82
pIC50 (MCF7 [2]): 8.00

SMILES: CC1=C(c2cccc(O)c2)C(c2ccc(OC[C@H](C)N3CCC3)cc2)Oc2ccc(O)cc21 (some centres not stated)
pIC50 (Estrogen receptor [1]): 9.05
pIC50 (MCF7 [2]): 10.00

SMILES: CC1=C(c2ccc(S(C)(=O)=O)cc2)C(c2ccc(OC[C@H](C)N3CC[C@@H](C)C3)cc2)Oc2ccc(O)cc21 (some centres not stated)
pIC50 (Estrogen receptor [1]): 8.24
pIC50 (MCF7 [2]): 7.57

SMILES: CC1=C(c2cccc(O)c2)C(c2ccc(OC[C@@H](C)N3CC[C@@H](C)C3)cc2)Oc2ccc(O)cc21 (some centres not stated)
pIC50 (Estrogen receptor [1]): 9.52
pIC50 (MCF7 [2]): 9.70
